EP2 modulator: modulates human prostaglandin E2 receptor EP2 signaling; EP2-expressing cells, cAMP HTRF FRET, PGE2 co-stimulation; induction, % at 25 µM; 260,000 compounds, 0.83% hits; AID 940;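 active means compounds whose cAMP rise, as percent of the full-agonist control response, exceeds 60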;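 further: rat C6 glioma line stably carrying human EP2 under a CMV promoter; the protocol text gives 20 µM as final concentration; 100% = response of wells given 1 µM PGE2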
PGE2 EP2 inh: EP2 receptor (human) inhibition; inhibition, % at 25 µM; 260,000 compounds, 0.52% hits; C6 glioma cells expressing human EP2, cAMP TR-FRET; cells stimulated with saturating PGE2; P43116; AID 1422;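 active means percent inhibition above 40 after rounding to a whole number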;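 further: rat C6 glioma host cells with rolipram phosphodiesterase inhibitor present; the protocol text gives 20 µM as final concentration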
PHOSPHO1 block: PHOSPHO1 (human) inhibition; inhibition, % at 13.3 µM; Q8TCT1; recombinant PHOSPHO1, absorbance phosphatase assay; 290,000 compounds, 1.1% hits; in the data active means inhibition above about 60%
TbHK1 inh: blocks Trypanosoma brucei hexokinase 1 activity; recombinant TbHK1, G6PDH-coupled NADH A340; 220,000 compounds, 0.11% hits; inhibition, % at 10 µM;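 active means inhibition of 50% or more in the single-dose primary screen; inactive means inhibition below 50%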
HKDC1 inhibitor: inhibitors of human hexokinase HKDC1 | 340,000 compounds, 0.16% hits | recombinant HKDC1, G6PDH/diaphorase resazurin coupled fluorescence | inhibition, % at 20 µM | Q2TB90;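 active means inhibition above about 35% when tested at 20 µM, limit read from the data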;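 further: plate controls were DMSO wells with enzyme for no effect and DMSO wells lacking enzyme for full effect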
Target sequence (Q2TB90 whole entry, looked up): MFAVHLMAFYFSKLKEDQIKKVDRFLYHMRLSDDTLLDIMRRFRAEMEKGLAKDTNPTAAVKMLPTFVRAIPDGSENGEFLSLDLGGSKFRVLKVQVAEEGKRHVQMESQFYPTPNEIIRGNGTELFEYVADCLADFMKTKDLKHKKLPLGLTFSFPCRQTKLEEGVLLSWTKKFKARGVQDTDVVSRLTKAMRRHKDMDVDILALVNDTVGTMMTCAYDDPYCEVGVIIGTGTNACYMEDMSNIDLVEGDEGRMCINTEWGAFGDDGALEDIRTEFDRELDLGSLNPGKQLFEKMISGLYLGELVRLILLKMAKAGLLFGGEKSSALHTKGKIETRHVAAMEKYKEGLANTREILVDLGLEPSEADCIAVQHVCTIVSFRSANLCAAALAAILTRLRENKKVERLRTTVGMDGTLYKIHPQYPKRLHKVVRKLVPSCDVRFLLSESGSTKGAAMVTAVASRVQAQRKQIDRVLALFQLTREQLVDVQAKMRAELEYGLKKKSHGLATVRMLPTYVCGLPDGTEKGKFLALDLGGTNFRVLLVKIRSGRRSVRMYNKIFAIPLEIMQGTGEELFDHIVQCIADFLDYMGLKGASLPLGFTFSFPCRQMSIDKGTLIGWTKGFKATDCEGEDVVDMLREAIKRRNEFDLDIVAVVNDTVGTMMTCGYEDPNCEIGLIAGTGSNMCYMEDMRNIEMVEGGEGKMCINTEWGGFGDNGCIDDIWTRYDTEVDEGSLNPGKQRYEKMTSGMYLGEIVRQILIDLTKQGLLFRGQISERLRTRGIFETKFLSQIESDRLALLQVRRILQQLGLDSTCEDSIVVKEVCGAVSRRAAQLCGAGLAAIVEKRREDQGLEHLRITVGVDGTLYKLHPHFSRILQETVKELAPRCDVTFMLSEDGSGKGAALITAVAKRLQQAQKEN
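Test system: recombinant HKDC1 (HK5) hexokinase enzyme, produced in-house; Amount: enzyme 5 µg/mL final; Buffer or medium: Tris pH 8.0 buffer with MgCl2, Tween-20, BSA, BME; Reagent: glucose and ATP substrates; Doses: 20 µM test compound, 1% DMSO; Incubation: 90 min reaction incubation at room temperature, dark; Detection: resorufin fluorescence at 613 nm.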
PfGluPho inh: PfG6PD (Plasmodium falciparum) enzyme inhibition. PfGluPho enzyme, NADPH resazurin-diaphorase fluorescence. 350,000 compounds, 0.78% hits. inhibition, % at 20 µM. AID 504690;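 active means inhibition reaching at least a set limit at 20 µM in the primary screen, cut at about 59% in these data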;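 further: 0% = DMSO wells with substrate and 100% = DMSO wells lacking glucose-6-phosphate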
EP2 confirm: human EP2 receptor cAMP induction, negative in counter-screens; C6 glioma EP2 cells, cAMP HTRF induction; plus low (about EC15) PGE2 agonist; AID 1080; 1,300 compounds, 47% hits; shares compounds with EP2 modulator; calls only at 20 µM (by protocol);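 active means cAMP induction above 50% in the main assay while under 30% in all four parallel counter assays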;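 further: rat C6 glioma cells stably expressing human EP2 receptor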
* = called active by the depositor; i = inactive; . = no result shown; + = active, no number. A selection: hits, their analogues and other compounds. The true share with any hit is near 2.5%.

SMILES	EP2 modulator	PGE2 EP2 inh	PHOSPHO1 block	TbHK1 inh	HKDC1 inhibitor	PfGluPho inh	EP2 confirm
CC(=O)NC1C(Oc2cc(C)ccc2C)OC2COC(C)(C)OC2C1O (stereo not given)	8	18	.	.	.	.	.
COc1ccccc1NC(=O)c1ccc(C)c(S(=O)(=O)N2CCCCCC2)c1	35	11	.	.	.	.	.
COc1cc(OC)cc(-c2nc(N)n[nH]2)c1	68*	17	-28	1	-7	-5	i
CCOC(=O)c1cc2sccc2n1CC(=O)NC1CCCCC1C (stereo not given)	1	8	.	.	.	.	.
O=C(Nc1ccccc1N1CCN(c2ccccc2)CC1)C12CC3CC(CC(C3)C1)C2	68*	9	-8	0	8	11	i
O=C(CSc1nc2[nH]ncc2c(=O)[nH]1)Nc1ccccc1	17	6	9	-5	-7	-11	.
CCOC(=O)/C=C(\C)Sc1cc(=O)oc2ccccc12	40	11	-3	-2	5	3	.
CC(C)(C)N(Cc1ccccc1)C(=O)c1ccc(Br)o1	63*	5	56	6	7	-3	i
COc1cccc(C2C(C#N)=C(N)Oc3n[nH]c(-c4cccs4)c32)c1OC (stereo not given)	31	10	.	.	.	.	.
COc1ccccc1NC(=O)c1sc(NC(=O)c2ccc(F)cc2)c(C#N)c1C	-42	15	.	.	.	.	.
CCCSc1ncnc2c1oc1ccccc12	66*	4	8	3	21	-1	i
CCCCn1c(-c2csc3c2CCCC3)n[nH]c1=S	55	2	100*	4	14	27	i
C=CCNC(=O)C1CC(=O)N(c2ccc(OCC(=O)Nc3ccc(C)c(Cl)c3)cc2)C1 (stereo not given)	-46	12	.	.	.	.	.
CCOC(=O)c1[nH]c2ccc(Br)cc2c1NC(=O)CCN1CCCCC1	-11	12	-19	-6	.	.	.
COc1ccc2c(c1)c1nnc(SCC(=O)N3CCCCC3)nc1n2C	-2	10	.	.	.	.	.
CC/C(=C/c1sc2ccc(C)cc2[n+]1CC)SC	-246	12	.	.	.	.	.
COc1cc(CN2CCC(C(=O)N3CCN(c4ccccc4F)CC3)CC2)cc(OC)c1OC	79*	10	6	-3	-8	-4	i
COc1ccc(C(=O)c2ccccc2)c(O)c1	41	3	3	-3	-1	2	+
Cn1c(=O)c2c(SC3CCCC3)nc(C3CC3)nc2n(C)c1=O	79*	11	-2	-6	-6	3	+
COc1ccccc1C(CC(=O)c1ccccc1)CC(=O)c1ccccc1	67*	5	28	3	-2	9	+
CCCC(=O)C1=C(O)C(C(=O)OC)C(C)(C)CC1=Nc1cccc2ccccc12 (stereo not given)	78*	12	1	-7	2	9	+
O=C(c1ccc(Cl)cc1)N1CCNCC1	-20	15	.	.	.	.	.
c1ccc2[nH]c(CSc3nc4ccccc4s3)nc2c1	-24	10	14	1	-1	-6	.
CC1CCN(C(C)C(=O)Nc2ccccc2-c2ccccc2)CC1 (stereo not given)	82*	3	24	5	-2	-5	+
O=C(CNC(=O)c1cccs1)NCC(=O)OCc1ccccc1	23	12	.	.	.	.	.
SMILES	EP2 modulator	PGE2 EP2 inh	PHOSPHO1 block	TbHK1 inh	HKDC1 inhibitor	PfGluPho inh	EP2 confirm
Cc1ccc(-c2nn(-c3cccc(F)c3)cc2CN2CCN(c3ccccn3)CC2)o1	28	5	40	-18	1	28	.
[N-]=[N+]=Nc1ccc(C(=O)CSC[C@H](NC(=O)CC[C@H](N)C(=O)O)C(=O)NCC(=O)O)cc1	82*	10	.	.	.	.	+
Cc1cc(NC(=O)c2cc(-c3ccncc3)nc3c(C)cccc23)no1	65*	12	-7	-9	-2	-2	i
COC(=O)c1c(NC(=O)c2cccs2)sc2c1CCC(C)C2 (stereo not given)	64*	10	-1	-5	-2	-11	i
Cc1onc(-c2ccccc2Cl)c1-c1nc(-c2ccncc2)no1	65*	-2	13	-1	-5	-4	i
Cc1nn(CC(=O)N[C@@H](Cn2nc(-c3cccs3)ccc2=O)C(C)C)c(C)c1C	-7	7	.	.	.	.	.
CC(C(=O)N1CCCC1)n1nc(-c2cccs2)cc(N)c1=O (stereo not given)	-10	4	.	.	.	.	.
COC(=O)c1cc2ccsc2n1Cc1cccc(F)c1	67*	8	-1	39	2	-11	+
CCCOc1ccccc1Cn1c(=O)oc2ccc(C)cc21	84*	4	7	12	0	-19	+
C=CCOc1c(Br)cc(/C=N/n2c(CC)n[nH]c2=S)cc1Br	75*	4	55	2	-7	-4	+
CCCOC(=O)c1ccc(NC(=O)c2cn(CC)c3nc(C)ccc3c2=O)cc1	67*	.	10	-5	.	.	i
O=C(Nc1cccc(Cl)c1)Nc1cc(S(=O)(=O)N2CCCCC2)ccc1Cl	-11	10	3	0	-2	13	.
C=CCn1c(SCc2c(C)noc2C)nc2ccccc2c1=O	71*	3	-16	-6	-8	-10	i
Cc1nc2c(c(=O)[nH]1)CN(Cc1ccc(Cl)c(Cl)c1)CC2	-25	7	.	.	.	.	.
CNC(=S)N(Cc1cccs1)Cc1cc2cc3c(cc2[nH]c1=O)OCCO3	4	17	.	.	.	.	.
CCn1c(=O)c(C(=O)NNC(=O)C(C)C)c(O)c2ccccc21	-24	22	.	.	.	.	.
CCn1cc(C(=O)Nc2cc(C)cc(C)c2)c(=O)c2ccc(C)nc21	30	9	.	.	.	.	.
Cc1ccccc1Nc1c(-c2ccccn2)nc2ccccn12	66*	9	32	-4	4	5	i
Nc1c(C(=O)Nc2ccccc2F)sc2nc(Cc3ccccc3)cc(C(F)(F)F)c12	67*	15	17	-15	14	-4	i
CCCn1c(C)nc2c(c1=O)c1nc3ccccc3nc1n2CCC1=CCCCC1	72*	7	69*	-7	10	16	i
Cc1ccc(F)cc1NC(=O)CN1CCN(CC(=O)NC(C)C)CC1	-16	13	.	.	.	.	.
COC(=O)c1c(NC(=O)Cc2cccs2)sc2c1CCCC2	55	14	7	-1	5	-9	i
c1ccc2c(-c3nc(C4CCCCC4)no3)cc(-c3ccncc3)nc2c1	67*	5	4	-17	4	16	+
CCOC(=O)C1CCN(C(=O)CN(c2cc(C)ccc2OC)S(=O)(=O)c2ccc(C)cc2)CC1	7	13	.	.	.	.	.
COc1ccccc1OCc1nnc(SCC(=O)Nc2nc3ccccc3s2)n1C	-2	9	.	.	.	.	.
